Series [1] relates to Nakaseomyces glabratus. Description: Antifungal activity against Candida glabrata ATCC 2001 after 48 hrs by broth microdilution method. The conditions noted are these: ATCC 2001, 48 h. It is filed as functional. The method in brief:
(§1)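 Broth microdilution per NCCLS guidelines in MOPS-buffered RPMI 1640; starting inoculum 1-5 x 10^3 CFU/mL; plates incubated at 35 °C; MIC recorded after 48 h; fluconazole as reference; experiments repeated three times.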
For orientation: Broth dilution looks for growth in wells or tubes with falling amounts of substance.

Series [2] deals with Candida albicans. As to the kind of experiment: Antifungal activity against Candida albicans ATCC 66027 after 48 hrs by broth microdilution method. The settings on record: ATCC 66027, 48 h. It is filed as functional. In a few lines: as §1
For series [3], the system named is Candida albicans. As to the kind of experiment: Antifungal activity against Candida albicans ATCC 14053 after 48 hrs by broth microdilution method. The conditions noted are these: ATCC 14053, 48 h. The format is functional. The method in brief:
as §1

Series [4] deals with Candida albicans. As to the kind of experiment: Antifungal activity against Candida albicans ATCC 10231 after 48 hrs by broth microdilution method. The format is functional. The conditions noted are these: ATCC 10231, 48 h. The method in brief:
as §1

For series [5], the system named is Candida albicans. As to the kind of experiment: Antifungal activity against Candida albicans patient isolate after 48 hrs by broth microdilution method. It is filed as functional. The method in brief:
as §1

Series [6] deals with Trichophyton mentagrophytes. As to the kind of experiment: Antifungal activity against Trichophyton mentagrophytes after 48 hrs by broth microdilution method. It is filed as functional. In a few lines:
as §1

The subject of series [7] is Sporothrix schenckii. As to the kind of experiment: Antifungal activity against Sporothrix schenckii after 48 hrs by broth microdilution method. The format is functional. The method in brief:
as §1

Series [8] relates to Cryptococcus neoformans. Description: Antifungal activity against Cryptococcus neoformans after 48 hrs by broth microdilution method. It is filed as functional. The method in brief:
as §1

Series [9] can be described thus: Selectivity index, ratio of IC50 for human HeLa cells to MIC for metronidazole-susceptible Trichomonas vaginalis. The format is toxicity. The conditions noted are these: read-out: Selectivity Index.
A short description of series [10]: Selectivity index, ratio of IC50 for human HeLa cells to MIC for metronidazole-resistant Trichomonas vaginalis CDC085 ATCC 50143. It is filed as toxicity. The conditions noted are these: read-out: Selectivity Index.
The test system of series [11] is HeLa. Description: Cytotoxicity against human HeLa cells after 24 hrs by MTT assay. It is filed as cell-based. On the technique in general: Tetrazolium dyes change colour on reduction, which living cells bring about.
The test system of series [12] is Trichomonas vaginalis. Description: Antitrichomonas activity against metronidazole-resistant Trichomonas vaginalis CDC085 ATCC 50143 assessed as decrease in cell viability after 48 hrs by trypan blue exclusion method. The conditions noted are these: CDC085 ATCC 50143, 48 h. It is filed as functional.
Series [13] relates to Trichomonas vaginalis. Description: Antitrichomonas activity against metronidazole-susceptible Trichomonas vaginalis assessed as decrease in cell viability after 48 hrs by trypan blue exclusion method. It is filed as functional.
Series [14] relates to Trichomonas vaginalis. As to the kind of experiment: Potency index, ratio of metronidazole MIC to test compound MIC for metronidazole-resistant Trichomonas vaginalis CDC085 ATCC 50143. It is filed as functional.
Series [15] has as its system Candida albicans. As to the kind of experiment: Antifungal activity against Candida albicans MTCC 183 after 48 hrs by broth microdilution method. The format is functional. The settings on record: MTCC 183, 48 h. In a few lines: as §1
Series [16] has as its system Candida parapsilosis. Description: Antifungal activity against Candida parapsilosis ATCC 22019 after 48 hrs by broth microdilution method. It is filed as functional. The conditions noted are these: Lodderomyces parapsilosis, ATCC 22019, 48 h. The method in brief:
as §1

Structures are written as SMILES. Values after ≈ are worked out from the molar mass of the structure shown.

`CN(C)C(=S)SC(=S)N1CCN(C(=S)NCc2ccccc2)CC1`: the MIC in series [1] was over 125 µM; in [2], over 125 µM; in [3], over 125 µM; in series [4], over 125 µM; in series [5], over 125 µM; in series [6], 125 µM (≈ 50 µg/mL). The MIC in [7] was 125 µM (≈ 50 µg/mL); in series [8], over 125 µM; in [12], 251 µM (≈ 99.9 µg/mL); in [13] it was 125 µM (≈ 50 µg/mL); in [15] it was over 125 µM; in series [16], over 125 µM. In addition, the selectivity ratio is over 40 in series [9] and over 20 in series [10]. This compound had a concentration for half-maximal inhibition (IC50) in series [11] of over 5 mM. In addition, in [14], the Ratio is 1.3 - 11.2.

In the case of `CN(C)C(=S)SC(=S)N1CCN(C(=S)NCCc2ccccc2)CC1`, the MIC in [1], in series [2], in series [3], in [4], in [5] and in series [6] was over 121 µM each time. Further, the MIC in series [7] is over 121 µM; in series [8], over 121 µM; in series [12] it was 242 µM (≈ 99.9 µg/mL); in [13] it was 60.5 µM (≈ 25 µg/mL); in series [15], over 121 µM; in series [16], over 121 µM. Besides, the selectivity ratio in series [9] was over 83; in series [10], over 20. Moreover, in series [11], the IC50 is over 5 mM. The Ratio in [14] is 1.3 - 11.2.

Take `CN(C)C(=S)SC(=S)N1CCCCC1`: the MIC in series [1] amounted to 50.4 µM (≈ 12.5 µg/mL); in series [2] it was 50.4 µM (≈ 12.5 µg/mL); in series [3] it was 25.2 µM (≈ 6.26 µg/mL); in [4] it was 50.4 µM (≈ 12.5 µg/mL); in series [5] it was 101 µM (≈ 25 µg/mL); in series [6], 101 µM (≈ 25 µg/mL). Further, the minimal inhibitory concentration (MIC) was 101 µM (≈ 25 µg/mL) in [7]; 202 µM (≈ 50.1 µg/mL) in series [8]; 101 µM (≈ 25 µg/mL) in [12]; 25.2 µM (≈ 6.26 µg/mL) in series [13]; 50.4 µM (≈ 12.5 µg/mL) in series [15]; 101 µM (≈ 25 µg/mL) in series [16]. Also, the selectivity ratio in series [9] was over 200; in series [10], over 50. The compound further displayed an IC50 in series [11] of over 5 mM. Besides, the Ratio in series [14] is 1.5 - 3.8.

For the compound `CCOC(=O)N1CCN(C(=S)SC(=S)N(C)C)CC1`, the MIC in series [1] is 156 µM (≈ 50.1 µg/mL); in [2], 38.9 µM (≈ 12.5 µg/mL); in series [3] it was 156 µM (≈ 50.1 µg/mL); in series [4], over 156 µM; in series [5], 156 µM (≈ 50.1 µg/mL); in series [6], 77.9 µM (≈ 25 µg/mL). The MIC in series [7] is 77.9 µM (≈ 25 µg/mL); in [8], 156 µM (≈ 50.1 µg/mL); in [12], 156 µM (≈ 50.1 µg/mL); in [13], 77.9 µM (≈ 25 µg/mL); in series [15], 156 µM (≈ 50.1 µg/mL); in series [16], 156 µM (≈ 50.1 µg/mL). Also, the results for the selectivity ratio in [9] and in series [10] were 6 and 3, respectively. This compound came in with an IC50 in [11] of 0.53 mM. Also, in series [14], the Ratio is reported as 1.3 - 9.5.

For the compound `CN(C)C(=S)SC(=S)N1CCCC1`, the MIC in series [1] turned out to be 53.4 µM (≈ 12.5 µg/mL); in series [2], 53.4 µM (≈ 12.5 µg/mL); in [3], 26.7 µM (≈ 6.26 µg/mL); in series [4], 53.4 µM (≈ 12.5 µg/mL); in series [5], 107 µM (≈ 25 µg/mL); in [6], 53.4 µM (≈ 12.5 µg/mL). In addition, the minimal inhibitory concentration (MIC) in [7] came to 53.4 µM (≈ 12.5 µg/mL); in series [8], 214 µM (≈ 50.1 µg/mL); in series [12], 107 µM (≈ 25 µg/mL); in series [13], 26.7 µM (≈ 6.26 µg/mL); in series [15], 53.4 µM (≈ 12.5 µg/mL); in [16] it was 107 µM (≈ 25 µg/mL). Also, the selectivity ratio in series [9] is 115; in series [10], 29. The compound further gave an IC50 in series [11] of 3.09 mM. In addition, the Ratio in [14] is listed as 1.5 - 3.8.

On to `CN(C)C(=S)SC(=S)N1CCN(C(=S)NC2CCCCC2)CC1`, for which the minimum inhibitory concentration (MIC) was over 128 µM in series [1]; over 128 µM in [2]; over 128 µM in series [3]; over 128 µM in series [4]; over 128 µM in series [5]; 128 µM (≈ 50 µg/mL) in series [6]. The MIC in [7] is 128 µM (≈ 50 µg/mL); in series [8], over 128 µM; in series [12], 63.9 µM (≈ 25 µg/mL); in [13], 32 µM (≈ 12.5 µg/mL); in series [15] it was over 128 µM; in [16] it was 128 µM (≈ 50 µg/mL). Further, the selectivity ratio was over 161 in series [9] and over 79 in series [10]. The compound also yielded an IC50 in series [11] of over 5 mM. In addition, the Ratio in series [14] is recorded as 1.3 - 11.2.

By MIC is commonly meant the lowest concentration found to suppress growth. Usually IC50 stands for the concentration that inhibits the measured activity by half. High values mean lower potency, low ones higher potency.

The values above are taken from ChEMBL document CHEMBL4138228, “Substituted carbamothioic amine-1-carbothioic thioanhydrides as novel trichomonicidal fungicides: Design, synthesis, and biology” (Eur J Med Chem, 2018).
